Experimental data: ChEMBL document CHEMBL5360535, “Expanding the scope of novel 1,2,3-triazole derivatives as new antiparasitic drug candidates” (RSC Med Chem, 2023)

Assays:
Leishmania donovani = assay: Antileishmanial activity against Leishmania donovani promastigotes assessed as parasite growth inhibition incubated for 72 hrs by alamar blue staining based assay; format: functional, organism-based
Summary of the method: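 L. donovani S1 Sudan strain promastigotes were grown at 26 °C in RPMI-1640 (no bicarbonate or pyruvate) with 10% FBS. Compound dilutions were added to cultures at 2 × 10⁶ cells per mL, at final 40, 8 and 1.6 μg mL⁻¹ (footnote: at least six concentrations, each in duplicate). Incubation was 72 h at 26 °C, with Alamar blue read-out. IC50 came from non-linear logistic regression. Experiments were run in triplicate.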

[1] = Selectivity index, ratio of IC50 for African green monkey Vero cells to IC50 for Plasmodium falciparum D6; format: toxicity, cell-based; settings: read-out: Ratio IC50
Summary of the method: (§1)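 SI = Vero IC50 (Neutral Red, 48 h) divided by P. falciparum IC50. Parasite IC50 was from asynchronous D6 or W2 cultures (2% hematocrit, 2% parasitemia), with DMSO-dissolved compounds diluted in RPMI-1640. Incubation was 48 h at 37 °C under 90% N₂/5% CO₂/5% O₂, with growth read by pLDH activity (Malstat). Chloroquine and artemisinin were positive controls.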

Plasmodium falciparum [2] = assay: Antimalarial activity against chloroquine-resistant Plasmodium falciparum W2 assessed as parasite growth inhibition incubated for 48 hrs by LDH assay; format: functional, organism-based; settings: W2, 48 h
Summary of the method: (§2)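 Asynchronous P. falciparum cultures (2% hematocrit, 2% parasitemia) were exposed to DMSO-dissolved compound dilutions in RPMI-1640. They were held at 37 °C for 48 h in a humidified chamber under 90% N2/5% CO2/5% O2. Growth was read as pLDH activity with Malstat reagent, with medium, RBC and DMSO controls. IC50 came from non-linear logistic dose-response regression, in triplicate.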

[3] = Cytotoxicity against African green monkey Vero cells incubated for 48 hrs by Neutral Red assay; format: toxicity, cell-based, Chlorocebus sabaeus
Summary of the method: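 Vero cells were maintained in RPMI with 10% heat-inactivated FCS, 0.15% NaHCO₃ and penicillin/streptomycin at 37 °C under 5% CO₂. Confluent monolayers were exposed to various concentrations up to a maximum of 4.75 μg mL⁻¹ for 48 h at 37 °C. Viability was read by Neutral Red uptake, with DMSO as negative control. IC50 was taken from the concentration–response curve.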

Plasmodium falciparum [4] = assay: Antimalarial activity against chloroquine-sensitive Plasmodium falciparum D6 assessed as parasite growth inhibition incubated for 48 hrs by LDH assay; format: functional, organism-based; settings: D6, 48 h; summary of the method: as §2
[5] = Selectivity index, ratio of IC50 for African green monkey Vero cells to IC50 for Plasmodium falciparum W2; format: toxicity, cell-based; settings: read-out: Ratio IC50; summary of the method: as §1
Plasmodium falciparum [6] = assay: Antiparasitic activity against chloroquine-resistant Plasmodium falciparum W2 infected in red blood cells assessed as inhibition of parasite growth by HRP2 assay; format: functional, organism-based, Red blood cell; settings: W2, Erythrocyte

Row | Structure (SMILES) | IC50 (Leishmania donovani) [µM] | selectivity ratio [1] | IC50 (Plasmodium falciparum [2]) [µM] | IC50 at 48 h [3] [µM] | IC50 (Plasmodium falciparum [4]) [µM] | selectivity ratio [5] | IC50 (Plasmodium falciparum [6]) [µM]
1 | CC(C)=CCC/C(C)=C/CC/C(C)=C/Cn1cc(CO)nn1 | 56 |  |  |  |  |  | 
2 | c1ccc(CCCn2cc(-c3ccccc3)nn2)cc1 | 68.4 |  |  |  |  |  | 
3 | CCOC(=O)Cn1cc(C(=O)OC)nn1 |  | > 1.7 | 12.3 | > 20.9 | 12.3 | > 1.7 | 
4 | CCCc1cn(C/C=C/c2ccccc2)nn1 |  | < 1 | 22 | > 20.9 | 20.9 | < 1 | 
5 | CC(C)=CCC/C(C)=C/CC/C(C)=C\Cn1cc(C(C)O)nn1 (stereo not drawn) | 59.9 |  |  |  |  |  | 
6 | CCCCCc1cn(C/C=C/c2ccccc2)nn1 | 74.4 |  |  |  |  |  | 
7 | CCCCCCCCCCc1cn(Cc2ccccc2)nn1 |  | > 1.44 | 10.7 | > 15.9 | 11 | > 1.48 | 
8 | CCCCCc1cn(C/C=C(\C)CC/C=C(\C)CCC=C(C)C)nn1 |  | > 3.96 | 6.69 | > 13.8 | 3.49 | > 2.07 | 
9 | CCCCCCCCCCn1cc(C(=O)OC)nn1 | 78.5 | > 1.58 | 6.73 | > 17.8 | 11.2 | > 2.64 | 
10 | CCCc1cn(CCCc2ccccc2)nn1 |  | > 1.36 | 11.3 | > 20.7 | 15.3 | > 1.83 | 
11 | C[C@@H]1CC[C@H]2[C@@H](C)C(=O)O[C@@H]3O[C@@]4(C)CC[C@@H]1[C@]32OO4 [ARTEMISININ] |  | > 179 |  |  |  | > 179 | 
12 | CCCCCCCCc1cn(C/C=C/c2ccccc2)nn1 |  | > 1.48 | 10.1 | > 16 | 10.8 | > 1.58 | 
13 | CC(C)=CCC/C(C)=C/CC/C(C)=C\Cn1cc(CCO)nn1 | 63 | > 5.46 | 2.05 | > 15 | 2.74 | > 7.31 | 
14 | CC(C)=CCC/C(C)=C/CC/C(C)=C\Cn1cc(C(C)(C)O)nn1 | 63.4 |  |  |  |  |  | 
15 | c1ccc(Cn2cc(-c3ccccc3)nn2)cc1 | 85 |  |  |  |  |  | 
16 | CC(C)=CCC/C(C)=C/CC/C(C)=C/Cn1cc(C(C)(C)O)nn1 | 48.3 | > 6.09 | 1.99 | > 14.3 | 2.35 | > 7.2 | 
17 | CC(C)=CCC/C(C)=C/CC/C(C)=C/Cn1cc(CCO)nn1 | 63 |  |  |  |  |  | 
18 | O=Cn1cc(-c2ccnc3cc(Cl)ccc23)nn1 |  |  |  |  |  |  | 1.4
19 | CCCCCCCCc1cn(Cc2ccccc2)nn1 | 22.1 |  |  |  |  |  | 
20 | O=C(O)c1cn(Cc2ccccc2)nn1 | 18.7 |  |  |  |  |  | 
21 | CCCCCCCCn1cc(CO)nn1 |  | > 1.7 | 6.63 | > 22.5 | 13.3 | > 3.39 | 
22 | COC(=O)c1cn(CC=C(C)C)nn1 |  | > 1 | 23.1 | > 24.3 | 24.3 | 1.06 | 
23 | C(=C\c1ccccc1)/Cn1cc(-c2ccccc2)nn1 |  | > 1.58 | 13 | > 18.2 | 11.5 | > 1.4 | 
24 | COC(=O)c1cn(Cc2ccccc2)nn1 | 92.1 |  |  |  |  |  | 
25 | CCCCCc1cn(CCCc2ccccc2)nn1 |  | > 1.13 | 10.9 | > 18.5 | 16.3 | > 1.7 | 
26 | CC(C)=CCC/C(C)=C/CC/C(C)=C/Cn1cc(C(C)O)nn1 (stereo not drawn) | 56.7 |  |  |  |  |  | 
27 | CC(C)=CCC/C(C)=C/CC/C(C)=C\Cn1cc(CO)nn1 | 59.3 |  |  |  |  |  | 
